High-throughput results deposited in PubChem BioAssay by several laboratories.
PfG6PD inh: PfG6PD (Plasmodium falciparum) enzyme inhibition. actives 0.78% (n = 350,000). inhibition, % at 20 µM. AID 504690. PfGluPho enzyme, NADPH resazurin-diaphorase fluorescence;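 active means inhibition reaching at least a set limit at 20 µM in the primary screen, cut at about 59% in these data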;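 further: 0% = DMSO wells with substrate and 100% = DMSO wells lacking glucose-6-phosphate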
HKDC1 inh: blocks human hexokinase HKDC1 activity; recombinant HKDC1, G6PDH/diaphorase resazurin coupled fluorescence; inhibition, % at 20 µM; actives 0.16% (n = 340,000); Q2TB90;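 active means inhibition above about 35% when tested at 20 µM, limit read from the data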;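 further: plate controls were DMSO wells with enzyme for no effect and DMSO wells lacking enzyme for full effect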
Target sequence (Q2TB90 whole entry, looked up): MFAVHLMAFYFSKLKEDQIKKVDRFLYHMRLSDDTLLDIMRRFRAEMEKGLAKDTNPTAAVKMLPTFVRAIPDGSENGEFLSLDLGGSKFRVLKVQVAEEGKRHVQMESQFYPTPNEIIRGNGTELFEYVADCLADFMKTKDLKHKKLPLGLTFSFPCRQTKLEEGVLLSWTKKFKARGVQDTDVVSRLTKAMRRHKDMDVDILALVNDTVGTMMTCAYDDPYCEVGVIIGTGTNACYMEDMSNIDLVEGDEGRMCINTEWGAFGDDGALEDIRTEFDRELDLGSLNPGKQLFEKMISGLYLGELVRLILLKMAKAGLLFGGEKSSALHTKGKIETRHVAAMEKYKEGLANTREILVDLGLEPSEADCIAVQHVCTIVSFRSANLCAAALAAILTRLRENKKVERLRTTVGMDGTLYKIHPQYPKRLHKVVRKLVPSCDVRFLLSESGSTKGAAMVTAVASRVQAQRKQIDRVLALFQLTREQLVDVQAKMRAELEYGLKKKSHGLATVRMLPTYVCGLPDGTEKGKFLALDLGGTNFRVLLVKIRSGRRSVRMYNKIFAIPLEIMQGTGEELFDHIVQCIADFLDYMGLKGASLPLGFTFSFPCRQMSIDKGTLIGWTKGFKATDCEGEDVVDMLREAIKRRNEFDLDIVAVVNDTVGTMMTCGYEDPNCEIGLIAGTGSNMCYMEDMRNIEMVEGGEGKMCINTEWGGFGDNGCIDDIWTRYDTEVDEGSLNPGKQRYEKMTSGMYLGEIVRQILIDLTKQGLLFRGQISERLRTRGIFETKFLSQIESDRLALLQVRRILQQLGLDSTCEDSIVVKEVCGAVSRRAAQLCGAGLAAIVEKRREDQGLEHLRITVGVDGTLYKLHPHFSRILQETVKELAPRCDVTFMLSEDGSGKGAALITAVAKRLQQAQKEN
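Material – in-house recombinant HK5 (HKDC1) enzyme · Quantity – HKDC1 at 5 µg/mL · Buffer or medium – pH 8.0 Tris buffer with 10 mM MgCl2 · Reagent – glucose with 1 mM ATP · Dosing – single 20 µM dose · Times – reaction time 90 min, room temperature, protected from light · Technique – resorufin fluorescence at 613 nm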
G6PDH counter: inhibits Leuconostoc G6PDH, flagging false hits in G6PDH-based assays. Purified L. mesenteroides G6PDH, diaphorase/resazurin coupled fluorescence, 45 min. inhibition, % at 5 µM. actives 0.12% (n = 200,000); in the data active means inhibition above about 50%
Tb hexokinase: T. brucei hexokinase 1 inhibition; inhibition, % at 10 µM; actives 0.11% (n = 220,000); recombinant TbHK1, G6PDH-coupled NADH A340;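 active means inhibition of 50% or more in the single-dose primary screen; inactive means inhibition below 50%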
Diaphorase inh: counter-screen for diaphorase-based assays: diaphorase inhibitors and chemical oxidizers. diaphorase resazurin-to-resorufin fluorescence, NADH, 16 min; bacterial (C. kluyveri) enzyme, not human. inhibition, % at 20 µM. actives 0.69% (n = 190,000);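 active means primary screen inhibition at 20 µM above a set limit, cut at about 50% in these data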;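 further: plate controls were DMSO with full reaction for no effect and wells lacking NADH for full effect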
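Test system: bacterial diaphorase enzyme (C. kluyveri); Quantity: 0.14 U/mL diaphorase, enzyme working solution; Times: reaction incubation of 16 min at room temperature; Measured by: fluorescence of resorufin formed from resazurin, Ex 544/Em 590 nm; Benchmarks: positive control minus NADH, DMSO neutral control.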
PfG6PD confirm: confirmation of Plasmodium falciparum G6PD inhibitors; recombinant PfGluPho, NADPH-diaphorase-resazurin fluorescence; shares compounds with PfG6PD inh; inhibition, % at 20 µM; actives 34% (n = 2,400);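 active means inhibition of at least 50% at 20 µM in any single replicate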;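 further: 0% = DMSO with substrate and 100% = DMSO lacking glucose-6-phosphate substrate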
Diaphorase 10uM: inhibits diaphorase or oxidizes, flagging false PfG6PD hits; diaphorase-coupled resazurin reduction, fluorescence, NADPH 10 uM; actives 39% (n = 820); inhibition, % at 20 µM; AID 504862; shares compounds with PfG6PD inh;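 active means average inhibition reaching 50% or more with the compound at 20 µM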;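 further: resorufin red fluorescence formed as diaphorase reduces resazurin using NADPH; 0% = DMSO with enzyme and 100% = DMSO without enzyme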
Diaph ctr 30uM: inhibits diaphorase or oxidizes, flagging false PfG6PD hits; shares compounds with PfG6PD inh; Diaphorase/resazurin coupled assay, resorufin fluorescence, 30 uM NADPH; inhibition, % at 20 µM; actives 29% (n = 820);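 active means inhibition averaging 50% or more, tested at 20 µM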;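 further: 0% = DMSO with enzyme and 100% = DMSO wells lacking diaphorase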
* hit, by the source's call; . = no result shown. Shown are actives, neighbours in structure and some others; about 1.2% of the full set was active somewhere.

SMILES	PfG6PD inh	HKDC1 inh	G6PDH counter	Tb hexokinase	Diaphorase inh	PfG6PD confirm	others
COCCNC(=S)Nc1ccc(Cl)c(Cl)c1	10.1	6.4	6.3	-1.0	5.8	.
O=[N+]([O-])c1ccc2nc(-c3ccccc3)[nH]c2c1	68.3*	7.2	-13.4	-29.4	9.4	21.1
COCCN(Cc1nc2ccccc2c(=O)[nH]1)C(=O)COc1c(C)cc(Cl)cc1C	72.4*	2.8	.	.	.	34.8
CCC(C(=O)NCc1ccco1)n1nc(C)n2c(cc3occc32)c1=O (stereo not drawn)	3.5	-1.6	.	.	.	.
O=Cc1ccc([B-](F)(F)F)s1	-4.6	-2.3	.	.	.	.
Cc1ccc(NC(=O)C(C)Sc2nc3nc(C)cc(C)n3n2)cc1 (stereo not drawn)	8.6	20.2	.	.	.	.
COC(=O)[C@H](C)NC(=O)c1cc2c(cn1)[nH]c1ccccc12	90.4*	-29.8	.	.	.	55.0*	Diaphorase 10uM=23.4;Diaph ctr 30uM=0.8
Cc1ccc(S(=O)(=O)N2CCOCC2)cc1C(=O)NCCCN1CCCC1=O	-18.0	.	.	.	.	.
CCN(CC)c1nc(N)nc(NS(=O)(=O)c2ccc(Cl)cc2)n1	66.6*	4.7	-8.1	6.0	20.6	57.1*	Diaphorase 10uM=54.5*;Diaph ctr 30uM=41.9
CCC(c1ccc(O)c(O)c1)C(CC)c1ccc(O)c(O)c1 (stereo not drawn)	78.4*	6.2	.	.	.	56.8*	Diaphorase 10uM=8.0;Diaph ctr 30uM=2.9
Cc1ccc(S(=O)(=O)N2C[C@H]3N(C(=O)OC(C)C)N(C(=O)OC(C)C)C[C@H](OC(=O)NCC4CCCCC4)[C@@]3(O)C2)cc1	31.0	.	.	.	.	.
N#CC(C#N)=C1C=CC=CN1/C(=C\c1ccccc1Cl)C(=O)c1ccccc1	78.2*	7.4	3.4	-15.2	19.1	56.6*	Diaphorase 10uM=-5.2;Diaph ctr 30uM=-1.6
c1ccc(-c2nc(C3CCCCC3)no2)cc1	-10.0	3.6	3.6	8.6	10.6	.
O=[N+]([O-])c1nc2ccccc2[nH]1	-5.9	-4.9	.	.	.	.
Nc1n[nH]c(=S)n1/N=C1/C(=O)Nc2ccccc21	73.2*	-6.0	-2.9	-11.0	78.9*	47.4
CCOc1cc(C2Nc3cccc4cccc(c34)N2)ccc1O	7.8	19.8	10.0	-26.7	36.6	.
COc1ccc(O)c(/C=N/NC(=O)CCC(=O)Nc2cccc(C)c2)c1	-28.8	-8.8	.	.	.	.
Nc1ccc(C(=O)OCc2nc3cc4ccccc4cc3[nH]2)cc1	63.3*	-5.8	-2.5	1.4	21.5	27.4
Cc1ccc(S(=O)(=O)NNc2nc3ccccc3nc2C(F)(F)F)cc1	64.7*	-0.2	-4.9	-2.0	32.7	20.1
O=C1/C(=C\c2ccccc2)CN(C(=O)CCN2CCCCC2)C/C1=C/c1ccccc1	44.1	13.1	.	.	.	.
Cc1cccc2sc(NNC(=O)c3cc(=O)c4ccccc4o3)nc12	24.8	-22.9	8.7	-3.0	49.4	.
O=C(O)c1ccccc1C(=O)Nc1n[nH]c(=S)s1	72.0*	-13.0	1.6	-4.4	10.1	34.3
COc1ccc(C(=O)C(C)OC(=O)C2CC3CCCC(C2)C3=O)cc1 (stereo not drawn)	-26.1	.	.	.	.	.
O=C(Cn1c(=O)cnc2ccccc21)N1CCN(S(=O)(=O)c2cccc([N+](=O)[O-])c2)CC1	-10.8	2.3	.	.	.	.
C#CCOCCOCCOCCNc1nc(N2CCN(C(=O)[C@H](CCCCN)n3cc([C@@H](N)C(C)CC)nn3)CC2)nc(N2CCN(C(=O)[C@H](Cc3cc4ccccc4[nH]3)n3cc([C@@H](N)C(C)CC)nn3)CC2)n1 (stereo partly drawn)	61.2*	6.9	.	.	.	37.5
SMILES	PfG6PD inh	HKDC1 inh	G6PDH counter	Tb hexokinase	Diaphorase inh	PfG6PD confirm	others
COc1ccc(C2CC(=O)c3cnn(-c4nc(C)cc(C)n4)c3C2)cc1 (stereo not drawn)	-8.1	-7.7	1.2	9.4	0.0	.
COc1ccc(Cl)cc1NC(=O)c1cccc([N+](=O)[O-])c1O	76.9*	15.2	.	.	.	57.4*	Diaphorase 10uM=41.8;Diaph ctr 30uM=38.1
Nc1cccc(-c2nc3ccc(C(=O)c4ccccc4)cc3[nH]2)c1	62.1*	1.7	.	.	.	13.5
COc1ccc(NS(=O)(=O)c2csc(C(N)=O)c2)cc1	-7.5	1.4	.	.	.	.
CCOc1ccc(-n2c(N)c(C(=O)NCc3cccnc3)sc2=S)cc1	52.6	-4.2	15.2	-10.7	12.3	.
O=C1C=C(NCCc2cc(Br)c(O)c(Br)c2)C(=O)c2ncccc21	115.4*	29.7	.	.	.	100.8*	Diaphorase 10uM=46.4;Diaph ctr 30uM=35.0
Cc1ccc(-c2c(C(=O)N/N=C/c3cccs3)nnn2-c2nonc2N)cc1	80.7*	2.9	.	.	.	69.4*	Diaphorase 10uM=61.1*;Diaph ctr 30uM=48.4
Cc1cc(C)nc(N2CCN(c3ccc(F)cc3)CC2)n1	5.4	-6.3	.	.	.	.
Cc1ccc2[nH]c(O)c(N=NC(=O)C(C)n3cnc4ccccc4c3=O)c2c1 (stereo not drawn)	68.3*	10.0	1.3	15.6	22.7	49.8*	Diaphorase 10uM=67.8*;Diaph ctr 30uM=55.5*
COC(=O)c1cn(CCOc2ccccc2)c2ccccc12	4.7	6.7	-25.7	-6.9	19.3	.
Cn1nc(NC(=O)C(F)(F)F)c2ncc(-c3ccccc3)nc21	-10.6	.	.	.	.	.
CCC(=O)Nc1ccc(N2CCOCC2)c(S(=O)(=O)Nc2ccc(Cl)cc2)c1	61.0*	-1.4	.	.	.	36.5
CCc1c(C)nc2c(Br)cccc2c1SCCC#N	59.4*	-1.0	6.2	-5.1	11.8	-5.1
COc1ccc(NC(=O)CCCNC(=O)Cn2cnc3sc(C)c(C)c3c2=O)c(OC)c1	-3.4	3.6	.	.	.	.
CCOc1ccc(CCNC(=O)COC(=O)c2ccc(C)c([N+](=O)[O-])c2)cc1OCC	-1.8	-5.8	.	.	.	.
Clc1ccc2nc(SCc3nnc(-c4ccccc4)o3)[nH]c2c1	113.0*	8.4	11.5	4.5	29.3	44.3
O=C(CSc1nnc(-c2ccc(Cl)cc2)n1-c1ccc(Cl)cc1)N/N=C/c1ccco1	5.0	-4.5	-2.3	-0.8	7.6	.
CC(=NNC(=S)N1CCCC1)c1ccccn1	67.1*	.	.	.	.	12.0
Nc1c(C(=O)Nc2ccccc2)sc2nc3c(c(-c4ccco4)c12)CCCC3	6.3	0.5	6.2	-14.5	26.0	.
O=C(COC(=O)CSc1ccc([N+](=O)[O-])cc1)NCCCc1ccccc1	65.7*	8.9	.	.	.	-9.4
N#CCC(=O)N/N=C/c1ccc(Sc2nc3ccccc3s2)o1	67.6*	2.0	4.5	-6.5	2.6	21.4
COc1ccccc1N1CCN(C(=O)c2ccc(-c3ccc(Cl)cc3)o2)CC1	7.2	-2.7	.	.	.	.
FC(F)(F)c1cccc(-c2nc3nc(Cl)c(Cl)nc3[nH]2)c1	102.1*	1.4	.	-15.2	.	76.4*	Diaphorase 10uM=76.7*;Diaph ctr 30uM=57.0*
O=c1c2ccccc2sn1-c1ccc(Cl)cc1Cl	129.2*	.	.	.	.	109.3*	Diaphorase 10uM=-3.7;Diaph ctr 30uM=2.5
O=C(Cc1cccc2ccccc12)N/N=C/c1ccc(Sc2nc3ccccc3s2)o1	74.2*	4.9	6.6	-19.0	4.1	5.8
